An excerpt weighted towards active compounds, which were near 2.5% of everything screened.
NSD2 HMT inh: inhibitors of human histone methyltransferase NSD2; O96028; NSD2 peptide methylation, AlphaScreen, 120 min; inhibition, % at 12.5 µM; hit rate 0.54% among 310,000
CDK5 inh: CDK5/p35 (human) kinase inhibition | Q00535+Q15078 | Recombinant CDK5/p35, ADP-Glo luminescence, 60 min | inhibition, % at 10 µM | hit rate 0.01% among 330,000;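 active means highest replicate inhibition of at least 50% and at least 75% of replicates reaching 50%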
dFosB act: activators of mouse delta FosB homodimer. activation, % at 25 µM. P13346. purified delta FosB, TAMRA-CDK5 oligo fluorescence polarization; percent of positive-control signal above neutral wells. hit rate 0.99% among 340,000;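 active means mean activation above about 17%, with every replicate also reaching it, limit read from the data, passing the limit was not always enough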
Target sequence (P13346 whole entry, looked up): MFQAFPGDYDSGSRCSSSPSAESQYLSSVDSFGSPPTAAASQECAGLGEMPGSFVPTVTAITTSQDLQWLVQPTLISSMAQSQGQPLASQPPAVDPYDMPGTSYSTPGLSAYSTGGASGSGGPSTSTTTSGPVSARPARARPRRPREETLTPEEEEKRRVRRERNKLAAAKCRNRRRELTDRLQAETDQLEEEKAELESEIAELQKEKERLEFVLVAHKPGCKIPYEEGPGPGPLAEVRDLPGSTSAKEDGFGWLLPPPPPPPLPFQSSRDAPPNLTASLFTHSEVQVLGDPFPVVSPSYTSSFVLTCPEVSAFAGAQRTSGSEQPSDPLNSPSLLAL
Dyrk1A ADPGlo: blocks rat Dyrk1A kinase activity | Q63470 | ADP-Glo luminescence, NFATc1 peptide | inhibition, % at 12.5 µM | hit rate 0.43% among 310,000
SR-BI HDL uptake: mouse SR-BI HDL lipid transfer inhibition. ldlA[mSR-BI] CHO cells, DiI-HDL uptake fluorescence, 3 h. hit rate 0.96% among 320,000. inhibition, % at 12.5 µM. Q61009;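 active means mean replicate inhibition of at least 70% and a set share of replicates each scoring 70 or more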
SR-BI uptake up: activators of SR-BI mediated HDL lipid uptake; CHO ldlA[mSR-BI] cells, DiI-HDL uptake fluorescence, 3 h; 100 = double the neutral-control signal; activation, % at 12.5 µM; hit rate 0.096% among 320,000; AID 504775;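 active means mean replicate activation of at least 60% and every replicate at or above 60%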
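System: LDL receptor-deficient CHO ldlA cells overexpressing murine SR-BI | Timing: 3 h uptake period with compound, 37 °C | Medium: HEPES-buffered (25 mM, pH 7.4) F12 plus 0.5% BSA | Dosing: Single-point compound dose | Signal: Bottom-read fluorescence, 550/595 nm | Read-out: Retained DiI signal reflecting DiI-HDL uptake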
Alpha artifact: AlphaScreen assay artifact in NSD2 counter-screen. shares compounds with NSD2 HMT inh. AlphaScreen artifact counterscreen, preloaded methylated H4 peptide. hit rate 9.4% among 1,500. AC35, µM (titrated, usually from 10 µM); call rule not given here
Each line names hits and unclear results; the compound was inactive in the other large screens (follow-up assays come after a bar, where shown). Unless noted, no stated cut-off is given here; in the data, active means inhibition above about 50%; inactive means the rest.

Cc1ccc(Cn2c(SCC(=O)NCC3CCCO3)nc3c2c(=O)n(C)c(=O)n3C)cc1 (stereo unspecified)	NSD2 HMT inh 50.6 | Alpha artifact inactive
Cc1cc2ccccn2c1C(=S)NC(=O)c1ccccc1	NSD2 HMT inh 54.9 | Alpha artifact 10.1µM
COc1ccc(C(C)=O)cc1CSC(=S)N1CCSCC1	none (no result: CDK5 inh, dFosB act, Dyrk1A ADPGlo, SR-BI HDL uptake, SR-BI uptake up)
CC1CCCCN1C(=O)CCNC(=O)Cn1cnc2ccccc2c1=O (stereo unspecified)	NSD2 HMT inh 94 | Alpha artifact inactive
Cc1ccccc1S(=O)(=O)N1C[C@H]2CON(C)[C@H]2C[C@H]1c1cccc(-c2ccc(C#N)cc2)c1	none (no result: NSD2 HMT inh, Dyrk1A ADPGlo)
CCOc1ccc(-n2cnc3sc4c(c3c2=O)CCCC4)cc1	NSD2 HMT inh 58 (no result: CDK5 inh, dFosB act, Dyrk1A ADPGlo, SR-BI HDL uptake, SR-BI uptake up) | Alpha artifact inactive
Cc1oc2c(c1C(=O)c1ccccc1)C(=O)C(=O)c1ccccc1-2	NSD2 HMT inh 50 | Alpha artifact inactive
CCOc1ccccc1/C=N/NC(=O)c1nnn(-c2nonc2N)c1CN1CCC(C)CC1	NSD2 HMT inh 83 | Alpha artifact inactive
COc1ccc(S(=O)(=O)Nc2cc3c4c(c2)CC(=O)N4CCC3)cc1C	none
Nn1cnnc1N/N=C\c1ccc(-c2ccccc2[N+](=O)[O-])o1	NSD2 HMT inh 97.5 | Alpha artifact inactive
C[C@]1(OC(=O)/C=C/c2ccccc2)C[C@@H](O)[C@]2(O)C=CO[C@@H](O[C@@H]3O[C@H](CO)[C@@H](O)[C@H](O)[C@H]3O)[C@@H]21	none (no result: NSD2 HMT inh)
CN(C(=S)NC(=O)C1(C)CC1(Cl)Cl)c1ccccc1 (stereo unspecified)	NSD2 HMT inh 59 | Alpha artifact inactive
O=C(COC(=O)c1ccc([N+](=O)[O-])s1)NCCc1ccccc1	NSD2 HMT inh 58 | Alpha artifact inactive
CC(C)c1nc(N(C)S(C)(=O)=O)nc(-c2ccc(F)cc2)c1/C=C/[C@H](O)C[C@@H](O)CC(=O)O	none (no result: CDK5 inh, dFosB act, Dyrk1A ADPGlo, SR-BI HDL uptake, SR-BI uptake up)
Cc1ccc(NC(=O)C2(C)CCN2C(=O)Cc2ccc(C(C)(C)C)cc2)cc1C (stereo unspecified)	none (no result: CDK5 inh, dFosB act, Dyrk1A ADPGlo, SR-BI HDL uptake, SR-BI uptake up)
CC1CCC2C(C1)c1sc(=O)[nH]c1SC2(C)C (stereo unspecified)	NSD2 HMT inh 111.0 | Alpha artifact inactive
CCN1CC2CCCC3(C1)C(=O)NC1(CCCCC1)N=C23 (stereo unspecified)	NSD2 HMT inh 56 | Alpha artifact inactive
CC(=O)N(C)c1ccc(N=Nc2c(C)[nH]n(C(N)=S)c2=O)cc1	NSD2 HMT inh 79.9 | Alpha artifact inactive
COCCn1c(Cc2ccccc2)nnc1SCC(=O)NC1CCCCC1	none
O=C(C1CCN(c2cncnc2)CC1)N1CCOCC1	none (no result: CDK5 inh, dFosB act, Dyrk1A ADPGlo, SR-BI HDL uptake, SR-BI uptake up)
O=C(CCCn1c(=S)[nH]c2cc3c(cc2c1=O)OCO3)NCc1cccc(Cl)c1	none
CNC(=O)c1ccc(-c2cc(C(F)(F)F)nn2C)s1	NSD2 HMT inh 60 (no result: CDK5 inh, dFosB act, Dyrk1A ADPGlo, SR-BI HDL uptake, SR-BI uptake up) | Alpha artifact inactive
Cc1ccc(NC(=O)CNC(=O)c2sc3ccccc3c2Cl)nc1	none
Cc1ccc(CN2CCN(c3ccccc3)CC2)o1	none
COC(=O)CC1=NN(c2ccc(OC)cc2)C(=O)/C1=C\c1ccc(Cl)cc1	NSD2 HMT inh 55 | Alpha artifact inactive
Cc1ccc(C#N)c(SCc2ccccc2F)n1	NSD2 HMT inh 60.4 (no result: CDK5 inh, dFosB act, Dyrk1A ADPGlo, SR-BI HDL uptake, SR-BI uptake up) | Alpha artifact inactive
COc1ccccc1OCCn1cc(/C=N/NC(=O)c2ccncc2)c2ccccc21	none
CC1=C(C(=O)N2CCCCCC2)CC(CC(=O)NCCN2CCOCC2)C(=O)N1CCCN1CCCC1=O (stereo unspecified)	none (no result: CDK5 inh, dFosB act, Dyrk1A ADPGlo, SR-BI HDL uptake, SR-BI uptake up)
Cc1ccc(S(=O)(=O)c2ccc(Cl)cc2)cc1S(=O)(=O)N1CCOCC1	NSD2 HMT inh 116 | Alpha artifact inactive
CN(CC(=O)Nc1ccccc1Cl)C(=O)COC(=O)c1ccc([N+](=O)[O-])s1	NSD2 HMT inh 78 | Alpha artifact inactive
O=C(NC1=NCCS1)c1cc(-c2ccc(F)cc2)nc2ccccc12	none
O=C(CCCN1C(=O)/C(=C/c2ccco2)SC1=S)Nc1cccc(C(=O)O)c1	NSD2 HMT inh 124.5 (no result: SR-BI HDL uptake, SR-BI uptake up) | Alpha artifact inactive
CCCCn1c(=O)[nH]c2nc3cc(N)ccc3nc2c1=O	NSD2 HMT inh 110.4 | Alpha artifact inactive
CC(=O)c1ccc(N2CCN(C(=O)[C@H](C)NC(=O)c3ccccc3Cl)CC2)cc1	NSD2 HMT inh 65 (no result: SR-BI HDL uptake, SR-BI uptake up) | Alpha artifact inactive
COc1cc(C(=O)Oc2cccc(/C=N/NC(=O)c3cccnc3)c2)cc(OC)c1OC	NSD2 HMT inh 98 | Alpha artifact inactive
CC(C)(C)c1cc[n+](C2=C([O-])c3ccccc3C(=O)/C2=N\S(=O)(=O)c2cccs2)cc1	NSD2 HMT inh 61.5 (no result: CDK5 inh, dFosB act, Dyrk1A ADPGlo, SR-BI HDL uptake, SR-BI uptake up) | Alpha artifact inactive
Cc1cccc(N2CCN(S(=O)(=O)c3c(C)nc4scc(C)n4c3=O)CC2C)c1 (stereo unspecified)	NSD2 HMT inh 105.0 | Alpha artifact inactive
CCn1c(COc2ccc(C)cc2)nnc1SCC(=O)Nc1ccc(C(=O)OC)cc1	none (no result: CDK5 inh, dFosB act, Dyrk1A ADPGlo, SR-BI HDL uptake, SR-BI uptake up)
C#CCOCCOCCOCCNc1nc(N2CCN(C(=O)[C@H]([C@@H](C)CC)n3cc([C@@H](N)CC(C)C)nn3)CC2)nc(N2CCN(C(=O)[C@H](CCCCN)n3cc([C@@H](N)CO)nn3)CC2)n1	none (no result: NSD2 HMT inh)
O=C1CCN(Cc2ccccc2)N1	NSD2 HMT inh 86 (no result: SR-BI HDL uptake, SR-BI uptake up) | Alpha artifact inactive
Cc1ccc(-n2c(=O)c3ccc(C(=O)NCc4ccco4)cc3n(Cc3ccccc3C#N)c2=O)cc1	none
COc1ccc2ccccc2c1C1CC(=O)N2CN(C)CSC2=C1C#N (stereo unspecified)	NSD2 HMT inh 89 | Alpha artifact inactive
Cc1cnc(CNC(=O)CC2C(=O)NCCN2Cc2cccc(F)c2F)cn1 (stereo unspecified)	none
Cc1ccc(C2(c3noc(CN(C)CCCN4CCOCC4)n3)CCCC2)cc1	none (no result: CDK5 inh, dFosB act, Dyrk1A ADPGlo, SR-BI HDL uptake, SR-BI uptake up)
CCCCNC(=S)Nc1ccc(C(F)(F)F)cc1	none (no result: Dyrk1A ADPGlo)
COC(=O)C1=C(C)N(C)C(=NCc2ccccc2C(F)(F)F)NC1c1cccc(F)c1 (stereo unspecified)	none (no result: CDK5 inh, dFosB act, Dyrk1A ADPGlo, SR-BI HDL uptake, SR-BI uptake up)
Oc1ccc(/C=N/Nc2ccnc3cc(Cl)ccc23)c(O)c1	dFosB act inconclusive (no result: SR-BI HDL uptake, SR-BI uptake up)
O=C1Nc2ccc(Br)cc2C1(O)c1ccccc1 (stereo unspecified)	none (no result: Dyrk1A ADPGlo)
COc1ccc(OC)c2sc(N(CCCN(C)C)C(=O)c3ccc(S(=O)(=O)N4CCc5ccccc5C4)cc3)nc12	none (no result: CDK5 inh, dFosB act, Dyrk1A ADPGlo, SR-BI HDL uptake, SR-BI uptake up)
O=C(CN1C(=O)/C(=C/c2ccco2)SC1=S)Nc1ccc(O)c(C(=O)O)c1	NSD2 HMT inh 116.2 | Alpha artifact inactive
COc1ccc2cc(-c3cn(C(=O)N(c4ccccc4)c4ccccc4)nn3)ccc2c1	none (no result: CDK5 inh, dFosB act, Dyrk1A ADPGlo, SR-BI HDL uptake, SR-BI uptake up)
COc1ccccc1NC(=O)c1ccc(-n2cccn2)nc1	NSD2 HMT inh 118 | Alpha artifact inactive
COc1cn(-c2ccccc2)nc1C(=O)NCc1ccccc1	NSD2 HMT inh 79 | Alpha artifact inactive
NC(=O)NC1(C(=O)O)CCCC1	none
CCCN(CC(=O)Nc1ccccc1OC)C(=O)CNC(=O)c1ccc(C)s1	none
O=C(C[C@H]1C/C=C\CC[C@@H](Cc2ccc(F)cc2)C(=O)O[C@H](c2ccccc2)CNC1=O)N[C@H](CO)Cc1ccccc1	none (no result: NSD2 HMT inh)
